Measurements: PubChem BioAssay
Where “and” joins values, the source holds several entries; their conditions need not be identical. Identical values can stand only once. Calls of active or inactive are those of the source.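 How the source made its calls, unless noted: active means viability at or under a set limit in both replicates, limit being median viability minus 3 SD (cut at about 48% in these data, passing the limit was not always enough); inconclusive means at or under the limit in just one replicate; inactive means at or above the limit in both replicates.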

Columns and labels:
[1] = reducers of endogenous Her2 protein level, primary screen, SKBR3 breast tumor cells, AlphaScreen, ATP viability (AID 461;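 active means Her2 level under about 52% in both replicate screens, with viability over 70% of control, limit read from the data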;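 on Her2 level: lower value means less Her2 protein in the cells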;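 on viability: percent of carrier control wells set as 100% viability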); conditions: 18-24 h, measured here: SKBR3 viability, ATP luminescence, at 10 µM
[2] = molecular target: Receptor tyrosine-protein kinase erbB-2 (Homo sapiens) (UniProt P04626); assay: as above; conditions: 18-24 h, at 10 µM, stronger effect = lower value
Chain of Receptor tyrosine-protein kinase erbB-2 (Homo sapiens) (P04626 whole entry, looked up): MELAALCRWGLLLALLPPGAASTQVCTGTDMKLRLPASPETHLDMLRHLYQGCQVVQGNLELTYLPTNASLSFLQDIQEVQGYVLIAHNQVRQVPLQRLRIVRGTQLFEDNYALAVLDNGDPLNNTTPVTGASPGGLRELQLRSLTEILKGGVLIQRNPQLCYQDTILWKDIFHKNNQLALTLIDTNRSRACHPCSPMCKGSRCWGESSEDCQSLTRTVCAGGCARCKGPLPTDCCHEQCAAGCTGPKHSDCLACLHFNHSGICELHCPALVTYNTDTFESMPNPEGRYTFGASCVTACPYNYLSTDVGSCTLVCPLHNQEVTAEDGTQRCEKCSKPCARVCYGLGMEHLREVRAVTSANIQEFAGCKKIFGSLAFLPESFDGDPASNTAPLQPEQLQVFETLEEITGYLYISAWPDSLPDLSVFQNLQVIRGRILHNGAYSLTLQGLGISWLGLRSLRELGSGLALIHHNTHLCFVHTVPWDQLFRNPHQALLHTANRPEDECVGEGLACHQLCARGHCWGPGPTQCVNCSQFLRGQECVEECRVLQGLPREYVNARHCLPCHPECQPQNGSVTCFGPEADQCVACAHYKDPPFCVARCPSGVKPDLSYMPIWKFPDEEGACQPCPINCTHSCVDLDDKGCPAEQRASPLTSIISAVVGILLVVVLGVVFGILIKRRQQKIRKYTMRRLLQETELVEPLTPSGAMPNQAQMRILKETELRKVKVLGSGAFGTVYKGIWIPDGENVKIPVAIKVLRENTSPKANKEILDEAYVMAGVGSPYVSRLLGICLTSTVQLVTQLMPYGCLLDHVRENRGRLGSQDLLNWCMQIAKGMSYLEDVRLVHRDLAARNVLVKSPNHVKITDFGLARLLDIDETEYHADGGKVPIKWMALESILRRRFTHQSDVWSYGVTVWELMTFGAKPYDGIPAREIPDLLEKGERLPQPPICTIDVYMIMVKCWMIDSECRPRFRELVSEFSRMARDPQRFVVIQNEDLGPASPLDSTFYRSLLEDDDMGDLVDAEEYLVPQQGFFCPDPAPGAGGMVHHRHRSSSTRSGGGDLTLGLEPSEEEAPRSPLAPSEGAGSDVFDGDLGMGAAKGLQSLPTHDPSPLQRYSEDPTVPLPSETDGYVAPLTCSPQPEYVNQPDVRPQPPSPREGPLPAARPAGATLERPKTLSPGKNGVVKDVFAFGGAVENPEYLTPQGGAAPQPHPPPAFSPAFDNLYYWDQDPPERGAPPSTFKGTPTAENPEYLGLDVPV

[3] = SK-BR-3 cell growth inhibitors, pilot screen, 24 h, human (AID 572;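 active means viability at or below 10% of carrier control in both of two separate runs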;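 further: compound exposure lasted between 18 and 24 h rather than exactly 24 h; 100% = carrier-treated control wells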); conditions: SK-BR-3 viability, CellTiter-Glo luminescence, at 10 µM, stronger effect = lower value
[4] = HUVEC growth inhibition – cell-based, human, primary screen (AID 575;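 active means viability at or below 30% in both replicate assays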;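 further: 100% = median of untreated cell wells with 0.1% DMSO on each plate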); conditions: HUVEC proliferation, CellTiter-Glo luminescence, 72 h; at 10 µM; stronger effect = lower value
Method in brief: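 Test system – primary HUVEC, no more than 12 passages · Dosing – one dose, 10 µM final, 0.1% DMSO · Times – 72 h treatment at 37 °C · Measured by – ATP-based CellTiter-Glo luminescent read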

[5] = growth inhibitors of H69AR lung tumor, primary screen, human, duplicate replicates (AID 580); conditions: H69AR lung tumor cells viability, ATP luminescence, 72 h; at 10 µM; stronger effect = lower value;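 further: 100% = mean luminescence of untreated wells and 0% = no signal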
[6] = reversal of MRP1-mediated doxorubicin resistance, pilot screen, H69AR cells, doxorubicin co-treatment (AID 601;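 active means viability loss from added drug above about 55%, and viability with drug at most 40%, in both replicates, limit read from the data, passing the limit was not always enough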); conditions: CellTiter-Glo, 72 h, at 10 µM; for differential viability (reversal): stronger effect = higher value
[7] = H69AR cells + 2 uM doxorubicin, measured here: viability with 2 uM doxorubicin, stronger effect = lower value
[8] = H69AR cells, compound alone cytotoxicity

## CC(=O)OCC(=O)[C@@]1(O)[C@H](C)C[C@H]2[C@@H]3CCC4=CC(=O)C=C[C@]4(C)[C@@]3(F)[C@@H](O)C[C@@]21C
[1]
  viability: 118%
[2]
  Her2 level: 116% (inactive)
[3]
  viability: 118% (inactive)
[4]
  viability: 101% (inactive)
[5]
  viability: 93.5% (inactive)
[6]; H69AR cells + 2 uM doxorubicin
  differential viability (reversal): -15.8% (inactive)
[6]; [7]
  viability: 109%
[6]; [8]
  viability: 93.5%

## CO[C@@]1(NC(=O)CSCC#N)C(=O)N2C(C(=O)O)=C(CSc3nnnn3C)CS[C@@H]21
[1]
  viability: 110%
[2]
  Her2 level: 136% (inactive)
[3]
  viability: 110% (inactive)
[4]
  viability: 97% (inactive)
[5]
  viability: 95% (inactive)
[6]; H69AR cells + 2 uM doxorubicin
  differential viability (reversal): -5.77% (inactive)
[6]; [7]
  viability: 101%
[6]; [8]
  viability: 95%

## c1ccc(CN(CC2=NCCN2)c2ccccc2)cc1
[1]
  viability: 91.5% and 100%
[2]
  Her2 level: 114% (inactive) and 91.5% (inactive)
[3]
  viability: 91.5% (inactive) and 100% (inactive)
[4]
  viability: 94.1% (inactive) and 87.9% (inactive)
[5]
  viability: 93.2% (inactive) and 96.6% (inactive)
[6]; H69AR cells + 2 uM doxorubicin
  differential viability (reversal): 6.63% (inactive) and -1.34% (inactive)
[6]; [7]
  viability: 86.6% and 97.9%
[6]; [8]
  viability: 93.2% and 96.6%

## CC(C[N+](C)(C)C)OC(N)=O (stereo not given)
[1]
  viability: 101%
[2]
  Her2 level: 114% (inactive)
[3]
  viability: 101% (inactive)
[4]
  viability: 97.5% (inactive)
[5]
  viability: 99.4% (inactive)
[6]; H69AR cells + 2 uM doxorubicin
  differential viability (reversal): 1.13% (inactive)
[6]; [7]
  viability: 98.3%
[6]; [8]
  viability: 99.4%

## C[C@@H]1C[C@H]2[C@@H]3CCC4=CC(=O)C=C[C@]4(C)[C@@]3(F)[C@@H](O)C[C@]2(C)[C@@]1(O)C(=O)COP(=O)(O)O
[1]
  viability: 99%
[2]
  Her2 level: 125% (inactive)
[3]
  viability: 99% (inactive)
[4]
  viability: 102% (inactive)
[5]
  viability: 97.9% (inactive)
[6]; H69AR cells + 2 uM doxorubicin
  differential viability (reversal): -24.3% (inactive)
[6]; [7]
  viability: 122%
[6]; [8]
  viability: 97.9%

## C[C@]12CC[C@H]3[C@@H](CCC4=CC(=O)CC[C@@]43C)[C@@H]1CC[C@@H]2C(=O)CO
[1]
  viability: 106%
[2]
  Her2 level: 90.5% (inactive)
[3]
  viability: 106% (inactive)
[4]
  viability: 56.6% (inactive)
[5]
  viability: 78.6% (inactive)
[6]; H69AR cells + 2 uM doxorubicin
  differential viability (reversal): -16.3% (inactive)
[6]; [7]
  viability: 94.9%
[6]; [8]
  viability: 78.6%

## CC1(C)O[C@@H]2C[C@H]3[C@@H]4CCC5=CC(=O)C=C[C@]5(C)[C@@]4(F)[C@@H](O)C[C@]3(C)[C@]2(C(=O)CO)O1
[1]
  viability: 90.5%
[2]
  Her2 level: 128% (inactive)
[3]
  viability: 90.5% (inactive)
[4]
  viability: 103% (inactive)
[5]
  viability: 92.8% (inactive)
[6]; H69AR cells + 2 uM doxorubicin
  differential viability (reversal): -10.5% (inactive)
[6]; [7]
  viability: 103%
[6]; [8]
  viability: 92.8%

## CC(=O)NS(=O)(=O)c1ccc(N)cc1
[1]
  viability: 118%
[2]
  Her2 level: 124% (inactive)
[3]
  viability: 118% (inactive)
[4]
  viability: 90% (inactive)
[5]
  viability: 102% (inactive)
[6]; H69AR cells + 2 uM doxorubicin
  differential viability (reversal): 6.32% (inactive)
[6]; [7]
  viability: 95.4%
[6]; [8]
  viability: 102%

## c1ccc2[nH]c(-c3cscn3)nc2c1
[1]
  viability: 106%
[2]
  Her2 level: 104% (inactive)
[3]
  viability: 106% (inactive)
[4]
  viability: 91.1% (inactive)
[5]
  viability: 97.9% (inactive)
[6]; H69AR cells + 2 uM doxorubicin
  differential viability (reversal): -4.19% (inactive)
[6]; [7]
  viability: 102%
[6]; [8]
  viability: 97.9%

## CC(=O)[C@@]1(O)CC[C@H]2[C@@H]3CCC4=CC(=O)CC[C@]4(C)[C@H]3[C@@H](O)C[C@@]21C
[1]
  viability: 97%
[2]
  Her2 level: 104% (inactive)
[3]
  viability: 97% (inactive)
[4]
  viability: 94.8% (inactive)
[5]
  viability: 99.5% (inactive)
[6]; H69AR cells + 2 uM doxorubicin
  differential viability (reversal): 0.36% (inactive)
[6]; [7]
  viability: 99.2%
[6]; [8]
  viability: 99.5%

## Nc1ccc2cn[nH]c2c1
[1]
  viability: 100%
[2]
  Her2 level: 128% (inactive)
[3]
  viability: 100% (inactive)
[4]
  viability: 82.2% (inactive)
[5]
  viability: 93.1% (inactive)
[6]; H69AR cells + 2 uM doxorubicin
  differential viability (reversal): -18.1% (inactive)
[6]; [7]
  viability: 111%
[6]; [8]
  viability: 93.1%

## Cc1cc(C)nc(NS(=O)(=O)c2ccc(N)cc2)n1
[1]
  viability: 104%
[2]
  Her2 level: 110% (inactive)
[3]
  viability: 104% (inactive)
[4]
  viability: 83.1% (inactive)
[5]
  viability: 86.7% (inactive)
[6]; H69AR cells + 2 uM doxorubicin
  differential viability (reversal): 7.25% (inactive)
[6]; [7]
  viability: 79.4%
[6]; [8]
  viability: 86.7%

## CCCC(=O)Nc1ncnc2c1ncn2[C@@H]1O[C@@H]2COP(=O)(O)O[C@H]2[C@H]1OC(=O)CCC
[1]
  viability: 102%
[2]
  Her2 level: 104% (inactive)
[3]
  viability: 102% (inactive)
[4]
  viability: 109% (inactive)
[5]
  viability: 104% (inactive)
[6]; H69AR cells + 2 uM doxorubicin
  differential viability (reversal): 13.3% (inactive)
[6]; [7]
  viability: 90.8%
[6]; [8]
  viability: 104%

## CCN(CC)CC#CCOC(=O)C(O)(c1ccccc1)C1CCCCC1 (stereo not given)
[1]
  viability: 82%
[2]
  Her2 level: 99% (inactive)
[3]
  viability: 82% (inactive)
[4]
  viability: 79.6% (inactive)
[5]
  viability: 71.7% (inactive)
[6]; H69AR cells + 2 uM doxorubicin
  differential viability (reversal): -0.33% (inactive)
[6]; [7]
  viability: 72.1%
[6]; [8]
  viability: 71.7%

## C[C@]12C=CC(=O)C=C1CC[C@H]1[C@@H]3C[C@@H](O)[C@](O)(C(=O)CO)[C@@]3(C)C[C@H](O)[C@@]12F
[1]
  viability: 94%
[2]
  Her2 level: 110% (inactive)
[3]
  viability: 94% (inactive)
[4]
  viability: 101% (inactive)
[5]
  viability: 106% (inactive)
[6]; H69AR cells + 2 uM doxorubicin
  differential viability (reversal): -2.81% (inactive)
[6]; [7]
  viability: 109%
[6]; [8]
  viability: 106%

## Cn1c([N+](=O)[O-])cnc1COC(N)=O
[1]
  viability: 108%
[2]
  Her2 level: 105% (inactive)
[3]
  viability: 108% (inactive)
[4]
  viability: 102% (inactive)
[5]
  viability: 102% (inactive)
[6]; H69AR cells + 2 uM doxorubicin
  differential viability (reversal): 16.2% (inactive)
[6]; [7]
  viability: 85.7%
[6]; [8]
  viability: 102%

## CN1CCCN=C1COC(=O)C(O)(c1ccccc1)C1CCCCC1 (stereo not given)
[1]
  viability: 95%
[2]
  Her2 level: 79.5% (inactive)
[3]
  viability: 95% (inactive)
[4]
  viability: 95% (inactive)
[5]
  viability: 91.6% (inactive)
[6]; H69AR cells + 2 uM doxorubicin
  differential viability (reversal): 3.15% (inactive)
[6]; [7]
  viability: 88.4%
[6]; [8]
  viability: 91.6%

## Nc1ccc(S(=O)(=O)Nc2ncccn2)cc1
[1]
  viability: 96.5%
[2]
  Her2 level: 100% (inactive)
[3]
  viability: 96.5% (inactive)
[4]
  viability: 91.4% (inactive)
[5]
  viability: 104% (inactive)
[6]; H69AR cells + 2 uM doxorubicin
  differential viability (reversal): 5.02% (inactive)
[6]; [7]
  viability: 98.7%
[6]; [8]
  viability: 104%

## CCCCOc1ccc(CC(=O)NO)cc1
[1]
  viability: 122%
[2]
  Her2 level: 98.5% (inactive)
[3]
  viability: 122% (inactive)
[4]
  viability: 97% (inactive)
[5]
  viability: 54.2% (inactive)
[6]; H69AR cells + 2 uM doxorubicin
  differential viability (reversal): -0.05% (inactive)
[6]; [7]
  viability: 54.3%
[6]; [8]
  viability: 54.2%

## OCCOCCN1CCN(C(c2ccccc2)c2ccc(Cl)cc2)CC1 (stereo not given)
[1]
  viability: 79%
[2]
  Her2 level: 80% (inactive)
[3]
  viability: 79% (inactive)
[4]
  viability: 90.1% (inactive)
[5]
  viability: 98.3% (inactive)
[6]; H69AR cells + 2 uM doxorubicin
  differential viability (reversal): 9.31% (inactive)
[6]; [7]
  viability: 89%
[6]; [8]
  viability: 98.3%
